Screening data from PubChem.
HTR2A ag – agonists of mouse serotonin 5-HT2A receptor (HTR2A). P35363. CHO-K1 mHTR2A beta-arrestin complementation, luminescence; percent of 30 µM serotonin response. activation, % at 7.6 µM. 360,000 tested, 0.66% active;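 active = activation above a run cutoff, the mean activation of all tested compounds plus 3 SD, cut at about 14% in these data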;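 note: 0% = plate median of compound wells and 100% = 30 µM serotonin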
APJ ag – APJ receptor agonism | P35414 | CHO-K1 APJ PathHunter beta-arrestin, luminescence; 0% DMSO wells, 100% apelin | activation, % at 20 µM | 330,000 tested, 0.11% active | AID 2520;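 active = activation more than six SD over the plate average, tested at 20 µM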;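 note: 0% = DMSO alone and 100% = apelin-13 at 10 nM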
Target sequence (P35414 whole entry, looked up): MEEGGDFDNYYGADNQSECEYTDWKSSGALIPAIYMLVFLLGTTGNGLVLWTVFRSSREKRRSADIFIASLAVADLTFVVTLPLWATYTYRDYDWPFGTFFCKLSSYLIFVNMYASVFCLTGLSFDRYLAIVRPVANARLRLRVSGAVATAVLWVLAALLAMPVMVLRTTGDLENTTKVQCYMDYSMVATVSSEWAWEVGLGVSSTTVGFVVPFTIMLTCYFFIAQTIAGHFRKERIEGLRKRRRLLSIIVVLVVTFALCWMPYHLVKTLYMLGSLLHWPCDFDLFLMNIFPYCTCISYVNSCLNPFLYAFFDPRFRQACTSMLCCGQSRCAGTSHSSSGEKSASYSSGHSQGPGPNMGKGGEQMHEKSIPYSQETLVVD
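Test system: CHO-K1 APJ beta-arrestin complementation cell line. Amount: cell density 1000 per well. Controls: DMSO negative, 10 nM Apelin-13 positive. Signal: luminescent beta-gal fragment complementation, chemiluminescent substrate. Read-out basis: agonist-driven arrestin binding to APJ. Timing: compound stimulation 90 min at 25 °C, detection 60 min.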
EBI2 block – EBI2 (human) antagonism; P32249; inhibition, % at 5 µM; 360,000 tested, 0.81% active; EBI2 beta-arrestin recruitment, luminescence, 7a,25-OHC stimulated; AID 651636; in the data active = inhibition above about 38%;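 note: enzyme fragment complementation signal reports receptor beta-arrestin coupling in cells; 0% = agonist plus DMSO wells and 100% = wells without agonist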
CXCR6 inh – inhibitors of human CXCR6 receptor; CHO-K1 PathHunter CXCR6 beta-arrestin, luminescence; inhibition, % at 20 µM; AID 602244; 360,000 tested, 0.36% active; in the data active = inhibition above about 34%, passing the limit was not always enough;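 note: antagonist mode with CXCL16 agonist at 10 nM final; 0% = 10 nM CXCL16 with DMSO and 100% = unstimulated wells without agonist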
CCR6 antag – CCR6 (human) receptor antagonism | P51684 | CHO-K1 CCR6 PathHunter beta-arrestin, luminescence, CCL20-stimulated | inhibition, % at 20 µM | 340,000 tested, 0.49% active | AID 493098;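 active = compounds whose inhibition of the agonist-driven luminescence signal at 20 µM reaches about 50%, limit read from the data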;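 note: cells stimulated with CCL20 at 14 nM final; plate controls were DMSO with CCL20 for no effect and DMSO without agonist for full effect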
APJ antag – blocks the human apelin receptor APJ. P35414. CHO-K1 APJ beta-arrestin complementation, luminescence. inhibition, % at 20 µM. 330,000 tested, 0.32% active. AID 2521;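 active = inhibition above about 40% at 20 µM, limit read from the data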;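 note: cells challenged with 10 nM apelin-13 agonist together with compound; plate controls were apelin-13 plus DMSO wells for no effect and DMSO wells lacking apelin-13 for full effect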
EBI2 conf – confirmation of human EBI2 receptor antagonists; inhibition, % at 5 µM; AID 651997; 2,400 tested, 29% active; shares compounds with EBI2 block; EBI2 beta-arrestin luminescence, 7a,25-OHC antagonism;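 active = inhibition of at least 50%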
EBI2 agonist – counter-screen for EBI2 antagonists: EBI2 agonist activity; shares compounds with EBI2 block; AID 652000; 2,400 tested, under 10 active; activation, % at 5 µM; EBI2-expressing cells, agonist mode, luminescence, 60 min; 0% vehicle, 100% 7α,25-dihydroxycholesterol control;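 active = activation of at least 50%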
bGal counter – counter-screen for EBI2 antagonists: E. coli beta-galactosidase inhibition; shares compounds with EBI2 block; purified beta-galactosidase, luminescent Galacton Star, 15 min; inhibition, % at 5 µM; 2,400 tested, 1% active; AID 652176;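 active = replicate-average signal at least 3 plate SD below neutral wells, shown as high inhibition, flagging enzyme-inhibiting false positives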;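 note: 0% = DMSO wells with enzyme and 100% = wells lacking enzyme; higher means stronger loss of beta-gal luminescence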
Active calls of the source: *; . = not tested or not shown. Compounds with a hit are over-represented: about 2.1% of the library has one in this group of screens.

SMILES	HTR2A ag	APJ ag	EBI2 block	CXCR6 inh	CCR6 antag	APJ antag	EBI2 conf	EBI2 agonist	bGal counter
Oc1cccc(/C=N/Nc2cc(N3CCCC3)nc(N3CCCC3)n2)c1	-3	-4	39	-2	-2	17	.	.	.
O=C1c2ccccc2-c2nnc(-c3ccc(O)cc3)cc21	-4	0	19	14	8	-3	.	.	.
CCc1ccc(-c2n[nH]nc2C2=CC(=O)C[C@H](c3ccc(F)cc3)C2)cc1	-3	.	54*	-1	.	.	14	-2	-7
Cc1cccc(Nc2nc(-c3c(C)nc4ccccn34)cs2)c1	-2	-1	63*	1	4	15	54*	1	7
Cc1cc(C)n(C(=O)CNC(=O)c2ccccc2F)n1	7	-4	-11	14	3	12	.	.	.
Cc1ccc2c(c1)cc(C(=O)N1CCN(c3ccccn3)CC1)n2C	0	-3	47*	14	9	9	34	-2	-9
COc1ccc(N2CC(NC(=O)N3CCN(c4ccccc4)CC3)CC2=O)cc1 (stereo unspecified)	3	-3	39	-2	-6	2	.	.	.
COCCNC(=O)C[C@@H]1C[C@H]2c3cc(NC(=O)Nc4ccc(F)cc4)ccc3O[C@H]2[C@H](CO)O1	1	.	-2	-1	.	.	.	.	.
Cc1ccccc1OCC(=O)NNC(=O)C1CCN(c2ncnc3sc(C)c(C)c23)CC1	2	4	50*	-13	-9	-14	20	1	6
O=C(/C=C1\C(=O)Nc2ccccc21)/C=C1\C(=O)Nc2ccccc21	-7	.	41*	20	38	.	37	-1	-19
CCN(CC(=O)NCc1ccc(Cl)cc1)C(=O)CSc1ccc(Br)cc1	-6	0	68*	4	-2	5	35	0	5
O=C(COc1ccc2ccccc2c1)N1CCN(c2ccccc2O)CC1	-1	-3	71*	-8	-14	-2	62*	0	-8
COc1ccc(C(C)(NC(C)=O)c2nc(-c3ccccc3OC)cs2)cc1 (stereo unspecified)	5	.	-6	3	.	.	.	.	.
COc1ccc(C(=O)OCC(=O)N(C)C2CCS(=O)(=O)C2)cc1Br (stereo unspecified)	1	-1	-4	3	3	16	.	.	.
COc1ccc(/C=N/Nc2cc(N3CCCC3)nc(N3CCCC3)n2)cc1	-6	-4	60*	2	8	19	33	3	7
O=c1[nH]c(CN2CCN(S(=O)(=O)c3cccs3)CC2)nc2c(Br)cc(Br)cc12	3	3	54*	8	16	-18	22	0	5
COc1cccc(-n2c(SCc3ccccn3)nc3c(c2=O)SCC3)c1	-2	0	10	4	-2	-1	.	.	.
Cc1cccc(Cc2nc3ccccc3[nH]2)c1	-3	.	-2	0	7	.	.	.	.
CCOC(=O)c1ccc(N=c2sc(C(=O)OC)cc(=O)n2C2CC2)cc1	3	1	35	1	3	3	.	.	.
CCc1ccc(/C=C/C(=O)c2ccc(S(=O)(=O)N(C)C)cc2)cc1	-1	3	86*	-2	5	2	60*	0	-19
N#Cc1ccc(-c2ccc(F)cc2)nc1SCC(=O)Nc1sc2c(c1C#N)CCC2	-2	-1	53*	-1	15	9	33	2	-16
O=C(NCc1cccs1)C(=O)NCC(c1ccco1)N1CCN(c2ccccc2F)CC1 (stereo unspecified)	1	-3	52*	-8	14	8	22	2	4
CCN(CC)C(=O)c1[nH]cnc1C(=O)N[C@@H](Cc1ccccc1)C(=O)OC(C)(C)C	5	-3	-18	0	3	8	.	.	.
COC(=O)c1cc(=O)n(Cc2ccc(F)cc2)c(=NCc2ccc(F)cc2)s1	0	-2	40	-9	0	8	.	.	.
CC(C)(O)C#Cc1ccc(CNC[C@H]2O[C@@H](n3cnc(C(N)=O)n3)[C@H](O)[C@@H]2O)s1	11	.	-7	-1	13	.	.	.	.
SMILES	HTR2A ag	APJ ag	EBI2 block	CXCR6 inh	CCR6 antag	APJ antag	EBI2 conf	EBI2 agonist	bGal counter
CC1(C(=O)NCc2ccccc2Br)CCN1Cc1csc2ccccc12 (stereo unspecified)	-8	.	61*	3	.	.	51*	2	0
O=C(c1ccc2ccccc2c1)N1CCN(Cc2ccccc2)CC1	-10	-2	90*	-4	7	-19	77*	1	6
O=C(NCC(=O)N1CCN(S(=O)(=O)c2ccc3c(c2)OCCO3)CC1)c1ccccc1Cl	1	-1	1	3	2	-4	.	.	.
CC(=O)O[C@H]1CC[C@@]2(C)C(CCC3C2CC[C@]2(C)OC(=O)CCC32)C1 (stereo partly specified)	1	-3	2	1	3	4	.	.	.
Cc1ccc(CNC(=O)C2CCN(S(=O)(=O)c3cccs3)CC2)cc1	-1	-2	60*	-1	8	-1	51*	0	-21
O=S(=O)(NCc1ccccc1Cl)c1ccc(-n2cccn2)cc1	-4	4	-1	4	-2	5	.	.	.
O=C(C1=C[C@@H](c2ccc(Br)cc2)C[C@@H](OCc2ccc(CO)cc2)O1)N1CCN(Cc2ccc3c(c2)OCO3)CC1	-10	2	41*	4	6	-18	-1	-1	-14
O=C(Nc1ccc(Oc2ccccc2)nc1)C1CCCCN1Cc1ccco1 (stereo unspecified)	-3	-1	54*	-5	15	4	25	0	4
COc1cc(OC)cc(-c2c(Sc3ccccc3)c3cc(-c4cnc(OC)nc4)ccc3n2C)c1	4	.	65*	3	.	.	10	-1	-6
CCc1ccc(OCC(=O)N2CCN(c3ccccc3F)CC2)cc1	-5	1	65*	4	11	-9	75*	0	3
CCCCNc1c(-c2ccc(SC(C)CC)c(OC)c2)nc2ccc(Cl)cn12 (stereo unspecified)	-3	-1	26	-1	6	-7	.	.	.
CCOc1ccc(NCc2nnc(SCC(=O)Nc3nc(-c4ccccc4)cs3)n2-c2ccccc2)cc1	-4	-4	46*	-8	3	-4	23	-1	-19
Cc1ccc(-c2nnc(N3CCN(C(=O)COc4cccc(C)c4)CC3)c3ccccc23)cc1	1	1	63*	-1	12	8	32	-1	-12
